In ChEMBL document CHEMBL4715860 (J Med Chem, 2020):
Active and inactive are the calls of the source. No cut-off for these calls is given here.

Key:
[1] = target: Serine/threonine-protein kinase mTOR (Homo sapiens, UniProt P42345); test: Inhibition of alexa fluor 647-labeled kinase tracer 314 binding to recombinant human N-terminal GST-tagged mTOR (1360 to 2549 residues) expressed in baculovirus expression system measured after 60 mins by TR-FRET based LanthaScreen Eu kinase binding assay
[2] = target: T1, Phosphatidylinositol 4,5-bisphosphate 3-kinase catalytic subunit delta isoform (Homo sapiens, UniProt O00329); test: Binding affinity to wild-type human partial length PIK3CD (R108 to Q1044 residues) expressed in HEK293 cells measured after 1 hr by Kinomescan method; format: cell-based
T1 sequence (O00329 whole entry): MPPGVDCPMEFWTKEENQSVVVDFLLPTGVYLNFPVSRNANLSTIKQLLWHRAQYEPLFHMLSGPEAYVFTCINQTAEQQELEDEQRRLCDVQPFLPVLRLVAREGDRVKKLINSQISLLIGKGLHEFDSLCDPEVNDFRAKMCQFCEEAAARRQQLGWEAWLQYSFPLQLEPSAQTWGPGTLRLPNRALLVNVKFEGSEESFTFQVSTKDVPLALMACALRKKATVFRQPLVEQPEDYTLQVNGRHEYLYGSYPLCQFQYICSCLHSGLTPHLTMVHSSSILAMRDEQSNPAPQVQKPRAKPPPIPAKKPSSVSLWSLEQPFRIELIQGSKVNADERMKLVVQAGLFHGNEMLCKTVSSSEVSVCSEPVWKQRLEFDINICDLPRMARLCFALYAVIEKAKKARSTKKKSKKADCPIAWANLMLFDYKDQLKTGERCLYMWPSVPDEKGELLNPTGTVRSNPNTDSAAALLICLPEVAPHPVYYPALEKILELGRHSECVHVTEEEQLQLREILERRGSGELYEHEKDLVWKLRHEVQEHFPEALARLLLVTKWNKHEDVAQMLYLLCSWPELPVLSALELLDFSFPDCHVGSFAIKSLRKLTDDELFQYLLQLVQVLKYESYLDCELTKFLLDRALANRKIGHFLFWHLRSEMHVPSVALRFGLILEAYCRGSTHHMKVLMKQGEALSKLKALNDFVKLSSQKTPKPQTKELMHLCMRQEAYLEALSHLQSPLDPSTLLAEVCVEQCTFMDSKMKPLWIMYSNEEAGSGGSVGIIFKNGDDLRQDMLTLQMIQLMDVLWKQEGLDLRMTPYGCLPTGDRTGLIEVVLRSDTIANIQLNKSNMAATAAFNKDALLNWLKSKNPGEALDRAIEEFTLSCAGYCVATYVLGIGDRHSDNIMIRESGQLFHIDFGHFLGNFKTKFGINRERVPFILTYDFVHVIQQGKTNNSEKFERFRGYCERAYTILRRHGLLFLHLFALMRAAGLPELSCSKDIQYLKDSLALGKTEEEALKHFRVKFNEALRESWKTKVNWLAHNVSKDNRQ
How it was run: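 Compound given as an 11-point threefold series from 30 μM, in technical duplicate. Kd from a Hill fit with slope fixed at −1.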

[3] = Metabolic stability in Sprague-Dawley rat hepatocytes assessed as parent compound remaining at 5 uM incubated for 3 hrs by LC-MS analysis; format: ADME, cell-based, Hepatocyte; details: read-out: Stabilty
How it was run: (§1)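 Cryopreserved primary hepatocytes in suspension (CD-1 mouse, Sprague-Dawley rat, Beagle dog, human). Compound diluted from 10 mM DMSO stock to 5 μM final. Sampled at 0, 15, 60, 90 and 180 min, protein precipitated with ACN plus internal standard, supernatant analysed by LC−MS. Run in duplicate. 7-ethoxycoumarin as positive control. Hepatocyte-free medium incubations as negative control.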

[4] = Metabolic stability in Beagle dog hepatocytes assessed as parent compound remaining at 5 uM incubated for 3 hrs by LC-MS analysis; format: ADME, cell-based, Canis lupus familiaris, Hepatocyte; details: read-out: Stabilty; how it was run: as §1
[5] = Metabolic stability in CD1 mouse hepatocytes assessed as half-life at 5 uM incubated for 3 hrs by LC-MS analysis; format: ADME, cell-based, Hepatocyte
How it was run: (§2)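 Cryopreserved primary hepatocytes in suspension from CD-1 mouse, Sprague-Dawley rat, Beagle dog and human. Compound at 5 μM final (from 10 mM DMSO stock). Samples taken at 0, 15, 60, 90 and 180 min and quenched with ACN plus internal standard. Parent quantified by LC-MS. Hepatocyte-free medium incubations served as negative control; 7-ethoxycoumarin as positive control. Duplicate; CLint per 10^6 cells and t1/2.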

[6] = Metabolic stability in Sprague-Dawley rat hepatocytes assessed as half-life at 5 uM incubated for 3 hrs by LC-MS analysis; format: ADME, cell-based, Hepatocyte; how it was run: as §2
[7] = AUC (0 to 8 hrs) in male Sprague-Dawley rat plasma at 5 mg/kg, po; format: ADME, organism-based; design: time < 8 hr, route oral, dose 5 mg/kg
How it was run: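 Male Sprague Dawley rats, single oral dose of 5 mg/kg. Plasma and brain concentrations measured over 8 h, n = 3, mean ± SEM; AUC0−8 computed from the time course.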

[8] = Cmax in C57BL/6J mouse brain at 10 mg/kg, po administered as single dose by mass spectrometry based UHPLC analysis; format: ADME, organism-based; design: route oral, dose 10 mg/kg
How it was run: (§3)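 Female C57BL/6J mice, one oral dose of 10 mg/kg in 20% Captisol; plasma and brain levels over time, n = 3 per time point (mean).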

[9] = Tmax in C57BL/6J mouse brain at 10 mg/kg, po administered as single dose by mass spectrometry based UHPLC analysis; format: ADME, organism-based
How it was run: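 Female C57BL/6J mice dosed orally at 10 mg/kg in 20% Captisol, either once or once daily for 4 days with sampling after the last dose on day 4. Plasma and brain concentrations followed over time. Tmax taken from at least 3 time points.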

[10] = AUC (0 to 8 hrs) in C57BL/6J mouse brain at 10 mg/kg, po administered as single dose by mass spectrometry based UHPLC analysis; format: ADME, organism-based; design: time < 8 hr, route oral, dose 10 mg/kg; how it was run: as §3
[11] = Elimination half life in C57BL/6J mouse brain at 10 mg/kg, po administered once a day for 4 consecutive days by mass spectrometry based UHPLC analysis; format: ADME, organism-based; details: time 4 day, read-out: beta t1/2 (converted)
How it was run: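 Female C57BL/6J mice given 10 mg/kg p.o. in 20% Captisol once daily for 4 consecutive days. Plasma and brain sampled after the final dose on day 4, n = 3 per time point.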

Mus musculus [12] = test: In vivo inhibition of mTORC1 signalling in C57BL/6J mouse assessed as reduction in RPS6 phosphorylation at S235/236 residue in brain at 25 mg/kg, po measured after 8 hrs by Western blot analysis; format: functional, organism-based
How it was run: (§4)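 Time course in female C57BL/6J mice after 25 mg/kg p.o.: cortex taken at set time points and western blotted for pS6 and pPKB. Signals quantified against α-tubulin as % of control cortex; n = 3 per time point and n = 9 controls. Brain compound level measured in the same mice.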

Mus musculus [13] = test: In vivo inhibition of mTORC2 in C57BL/6J mouse assessed as reduction in PKB/Akt phosphorylation at Ser473 in brain at 25 mg/kg, po measured after 8 hrs by Western blot analysis; format: functional, organism-based; how it was run: as §4
P-glycoprotein = test: Substrate activity at human P-glycoprotein stably expressed in MDCK cells assessed as efflux ratio at 1 uM measured after 5 to 20 mins by UPLC-MS/MS analysis; format: ADME, cell-based; details: MDCK-MDR1, time 5-20 min
How it was run: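 CRISPR canine-MDR1-knockout MDCKII cells stably expressing human MDR1, with the knockout parent line as control. Cells grown 5 days on TransWell filters and preincubated in HBSS 30 min at 37 °C. Compound at 1 μM added apical or basolateral. Receiver sampled at 5, 10 and 20 min; UPLC-MS/MS.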

| Ki [1] | Kd [2] | remaining at 3 h, 5 µM [3] | remaining at 3 h, 5 µM [4] | half-life at 5 µM [5] | half-life at 5 µM [6] | AUC(0-t) at 8 h [7] | Cmax [8] | Tmax [9] | AUC(0-t) at 8 h [10] | half-life [11] | efflux ratio at 1 µM (P-glycoprotein) | Structure (SMILES) | inhibition (Mus musculus [12]) | inhibition (Mus musculus [13]) |
| --- | --- | --- | --- | --- | --- | --- | --- | --- | --- | --- | --- | --- | --- | --- |
| 3.6 nM | 3500 nM | 42.3% | 75.6% | 201 min | 162 min | 2430 ng·h/mL | 1420 ng/mL | 30 min | 4650 ng·h/mL | 138 min | – | C[C@@H]1COCCN1c1nc(-c2cnc(N)cc2C(F)F)nc(N2[C@H](C)COC[C@@H]2C)n1 | inactive | inactive |
| 4.7 nM | 2450 nM | – | – | – | – | – | – | – | – | – | 1.5 | C[C@@H]1COCCN1c1nc(-c2cnc(N)cc2C(F)F)nc(N2CCOCC2(C)C)n1 | – | – |
